Screening results deposited in PubChem by The Scripps Research Institute Molecular Screening Center.
The list is not random: actives were taken first. Their share in the collection is about 3%.
5HT1E ag: 5-HT1E (human) receptor agonism; P28566; 0.69% of 65,000 active; activation, % at 6 µM; CHO 5-HT1E Ga15 NFAT-bla reporter, FRET; 0% DMSO wells, 100% control agonist wells;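 active means activation above a set limit, the screen-wide mean activation plus 3 SD, cut at about 8.5% in these data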;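 further: 100% = positive control agonist at 1 µM giving full maximal response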
5HT1a antag: antagonists of human 5-HT1a serotonin receptor | 0.68% of 62,000 active | inhibition, % at 10 µM | AID 612 | P08908 | CHO 5-HT1a Ga15 NFAT-bla reporter, antagonist mode;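 active means inhibition above the mean of all tested compounds plus 3 SD, cut at about 43% in these data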;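 further: receptor stimulated by 5-CT agonist at 100 nM near EC80; beta-lactamase reporter measured by ratiometric fluorescence of a cleavable substrate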
HTR1A agonist: agonists of human 5-HT1a serotonin receptor; P08908; CHO 5-HT1a Ga15 NFAT-bla reporter, FRET ratio; 0% basal, 100% maximal reference agonist; activation, % at 10 µM; 0.56% of 65,000 active; AID 567;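 active means activation above the screen-wide mean activation plus 3 SD, cut at about 19% in these data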;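 further: 0% = DMSO wells and 100% = 5-CT at EC100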
5HT1E antag: 5-HT1E (human) receptor antagonism; P28566; CHO 5-HT1E Ga15 NFAT-bla reporter, FRET, antagonist; inhibition, % at 6 µM; 0.99% of 65,000 active;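 active means inhibition above a set limit, the mean inhibition across every tested compound plus 3 SD, cut at about 29% in these data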;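 further: signal is the 460 over 535 nm emission ratio of beta-lactamase substrate; 0% = agonist plus DMSO wells and 100% = wells without agonist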
S1P1 ag pot: S1P1 (human) agonism or agonism potentiation; P21453; 0.57% of 56,000 active; activation, % at 9.5 µM; S1P1 CRE-bla cells, forskolin, beta-lactamase FRET, potentiator mode; S1P1 agonist co-added at EC20, 2 nM; 100% = saturating reference agonist, 0% = basal;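 active means activation above a cutoff set at the mean activation of all tested compounds plus 3 SD, cut at about 54% in these data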;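 further: forskolin at 4 µM as EC80 and the EC20 agonist is SEW2871; 100% = SEW2871 at its EC100 plus forskolin at EC80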
S1P3 ag: S1P3 (human) receptor agonism; S1P3 NFAT-BLA reporter cells, FRET ratio; relative to 1 µM S1P, basal subtracted; Q99500; 0.1% of 60,000 active; activation, % at 4.5 µM;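 active means activation above the screen-wide mean plus 3 SD, cut at about 4.5% in these data, passing the limit was not always enough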
Target sequence (Q99500 whole entry, looked up): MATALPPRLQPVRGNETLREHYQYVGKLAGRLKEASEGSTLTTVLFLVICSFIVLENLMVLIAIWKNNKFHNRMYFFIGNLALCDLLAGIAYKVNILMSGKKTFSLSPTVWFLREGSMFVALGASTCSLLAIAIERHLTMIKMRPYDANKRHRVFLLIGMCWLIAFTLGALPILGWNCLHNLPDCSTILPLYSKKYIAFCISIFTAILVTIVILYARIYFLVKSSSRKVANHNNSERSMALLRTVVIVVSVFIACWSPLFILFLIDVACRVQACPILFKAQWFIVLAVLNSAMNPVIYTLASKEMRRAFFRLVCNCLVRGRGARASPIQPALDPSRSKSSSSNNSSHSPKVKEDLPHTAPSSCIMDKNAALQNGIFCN
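Assay system: stable CHO line with human S1P3, Gα16, NFAT-BLA reporter; Detection: FRET β-lactamase substrate fluorescence, excitation 405 nm, 460/535 nm emission ratio, background-subtracted; Read-out: percent activation versus median 1 µM S1P response, basal-subtracted, per plate; Incubation: cells plated overnight, compound 4 h 37 °C, substrate 2 h RT.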
* hit, by the source's call; . = no result shown.

SMILES	5HT1E ag	5HT1a antag	HTR1A agonist	5HT1E antag	S1P1 ag pot	S1P3 ag
COc1cc(C)c(S(=O)(=O)N2CCOCC2)cc1C(C)C	0.0	2.8	-2.0	1.4	-36.9	-0.6
COCCCNC(CC(=O)Nc1ccc(N(C)C)cc1)C(=O)O (configuration not stated)	-0.7	-6.0	-2.0	-5.9	-10.1	-0.4
COc1cc(CNc2ccc(N3CCOCC3)c(C(=O)O)c2)ccc1OCC(N)=O	34.3*	-1.3	-2.2	-0.7	-6.5	-0.2
[O-][N+]1=c2ccc(Nc3ccccc3)cc2=NC12CCCCC2	0.3	55.2*	-3.3	30.2*	33.6	-1.5
O=C1c2[nH]nc(-c3ccccc3O)c2C(c2ccccc2F)N1Cc1ccco1 (configuration not stated)	0.1	43.0*	4.5	-1.9	11.9	-1.1
COc1cccc(N2CCN(C3CC(=O)N(c4ccc(Cl)c(Cl)c4)C3=O)CC2)c1 (configuration not stated)	0.3	-6.7	1.9	-1.2	-12.0	0.8
On1onc2c3cc(-c4ccccc4)nc3ccc21	-0.7	49.6*	-0.1	33.0*	.	-0.9
COc1ccccc1N/C(N)=N/c1nc(CSc2ccc(C)cc2)cc(=O)[nH]1	-0.5	24.0	1.4	15.8	58.8*	-1.3
CCC(C)C(NC(=O)OC(C)(C)C)C(=O)NCc1ccco1 (configuration not stated)	-0.6	13.6	-0.4	-14.8	-9.2	1.8
COc1cc2[nH]c3c(N4CCN(c5ccc(Cl)cc5)CC4)ncnc3c2cc1OC	1.5	-8.3	1.9	6.9	2.3	-1.7
c1ccc(CSCc2cn3ccsc3n2)cc1	-0.3	-2.8	-2.7	-10.9	4.2	-0.9
CC(=O)Nc1ccc(S(=O)(=O)N(Cc2ccco2)CC2CCCO2)cc1 (configuration not stated)	0.9	-2.7	-1.8	1.4	-17.2	0.4
CN1CCN(Cc2cc(COCc3ccccc3)c3cccnc3c2O)CC1	5.0	27.9	-1.6	47.9*	2.9	-2.7
O=C1c2[nH]nc(-c3ccccc3O)c2C(c2ccccc2)N1Cc1ccco1 (configuration not stated)	0.3	44.4*	1.7	-7.8	-9.9	-1.9
Cc1nc2ncnn2c(N2CCN(C(=O)Cc3cccs3)CC2)c1C	1.3	-2.1	0.6	8.6	.	.
Cc1cc(-c2ccccc2)n2ncc(C#N)c2n1	-0.4	1.7	0.3	3.3	-33.6	-0.6
Cc1ccc(-n2nc3c([n+]2[O-])CCc2c-3no[n+]2[O-])cc1	-1.6	72.8*	-4.7	74.4*	41.1	-2.3
COc1cccc(N2CCN(C3OC(=O)c4ccccc43)CC2)c1 (configuration not stated)	23.3*	1.4	-1.0	7.8	1.0	-0.5
CCOc1ccc(NC(=O)CSc2nnc(C)n2CCCOC)cc1	-0.3	-7.3	-1.6	9.9	5.6	-1.2
CCN(CC)c1ccc2cc(NC(=O)CCC(=O)O)c(=O)oc2c1	-0.1	40.5	-3.4	55.4*	58.0*	-1.6
CCOC(=O)c1c(N)nn(C(=O)C(C)C)c1-c1ccccc1	0.0	1.0	-1.0	-3.3	5.2	1.0
O=C(OC(C(=O)NC1CCCC1)c1ccccc1F)c1ccco1 (configuration not stated)	0.1	11.6	156.3*	-5.8	-16.0	0.2
Cc1cc(C2C(=O)CC(=O)CC2c2ccccc2)on1 (configuration not stated)	12.2*	6.6	-1.1	6.0	-3.2	0.0
CCN(C(=O)c1ccc(C(C)(C)C)cc1)c1nnc(Cn2nnc3ccccc32)s1	1.5	-3.2	4.7	-14.1	129.5*	-2.3
CCCC(c1nnnn1Cc1ccco1)N1CCN(c2cc(Cl)ccc2C)CC1 (configuration not stated)	-0.3	51.2*	-1.8	0.1	-3.4	-1.7
SMILES	5HT1E ag	5HT1a antag	HTR1A agonist	5HT1E antag	S1P1 ag pot	S1P3 ag
CCCN1CCN(CCCNC(=O)Cn2cc3c(n2)CCCC3)CC1	-0.6	9.7	-2.0	-4.0	-32.6	0.3
CCC(OC(=O)c1cccs1)C(=O)NC1CCCCC1 (configuration not stated)	-0.4	-6.1	-0.5	2.5	-25.7	-0.7
COc1ccccc1N1CCN(CCCC(=O)c2ccc(F)cc2)CC1	3.0	92.6*	4.4	11.2	-10.4	-1.7
CCCCSc1nc(N)c(C#N)c(-c2cccs2)c1C#N	-0.1	.	3.2	31.9*	-4.4	-4.2
CCCC(=O)C1C(=O)CC(C)(C)C(c2cc(C)no2)C1=O (configuration not stated)	0.5	-7.3	0.2	-2.3	.	-0.2
COC(=O)c1[nH]c2c(c1C)C(=O)CC(c1ccccc1)C2 (configuration not stated)	-1.9	54.8*	-0.7	68.1*	-25.7	-1.0
COc1ccc(CNC(=O)C2CC(=O)N(c3ccc(OCC(=O)N4C(C)CCCC4C)cc3)C2)cc1 (configuration not stated)	1.2	-13.7	1.2	2.3	-5.1	-1.0
Cc1cccc(-c2nc(C#N)c(NC3CCCCC3)o2)c1	-0.4	.	-1.1	55.0*	68.5*	-3.6
CC(=O)c1cccc(NC(=O)N2CCCC2C(=O)Nc2cc(C)ccc2C)c1 (configuration not stated)	0.2	-8.5	-1.8	-15.5	-5.6	-0.1
COc1ccc2nc(SCC(N)=O)[nH]c2c1	-1.1	-4.2	-1.7	-5.4	-16.2	-0.7
COc1ccc(-c2nc(CS(=O)CC(=O)N3CCCC3)c(C)o2)cc1 (configuration not stated)	0.4	-3.4	100.9*	9.5	-14.5	0.3
C/C=C/COC(=O)c1[nH]c2c(c1C)C(=O)CC(c1ccco1)C2 (configuration not stated)	-0.5	63.8*	-3.0	77.9*	1.3	-1.5
CCOc1ccc(OCC)c(NC(=O)c2ccc(CNc3c(N4CCOCC4)c(=O)c3=O)cc2)c1	-0.1	-3.9	-2.1	-0.4	-13.5	0.4
Cc1ccnc(SCCn2c(N3CC(C)CC(C)C3)nc3c2c(=O)n(C)c(=O)n3C)n1 (configuration not stated)	0.7	-0.9	-1.7	9.0	-0.3	-0.1
CCOc1ccccc1C(=O)N(CN1CCCC1=O)c1cccc(Cl)c1	0.4	-10.2	-1.4	-12.0	-0.9	-0.5
COc1ccc(NC(=O)C(NS(=O)(=O)c2ccc3c(c2)CCCN3C(C)=O)C(C)C)c(OC)c1 (configuration not stated)	16.6*	-5.4	-3.9	-8.8	-0.8	0.3
Cn1c(N2CCOCC2)nc(-c2ccccc2)c1-c1ccccc1	20.4*	0.4	2.0	-5.8	5.1	1.2
O=C(O)C1CCCN(S(=O)(=O)c2ccc(Cl)s2)C1 (configuration not stated)	0.9	6.3	0.1	-8.2	-13.0	-0.1
